Assay results from different studies.
Compare with care: the assays were run in different laboratories.
PRKAA2: 5'-AMP-activated protein kinase catalytic subunit alpha-2 (PRKAA2, Homo sapiens, UniProt P54646)
PSMB6: Proteasome subunit beta type-6 (PSMB6, Homo sapiens, UniProt P28072)
FAP: Prolyl endopeptidase FAP (FAP, Homo sapiens, UniProt Q12884)
SULT1E1: Sulfotransferase 1E1 (SULT1E1, Homo sapiens, UniProt P49888)
Stromelysin-2: Stromelysin-2 (Homo sapiens, UniProt P09238)

| SMILES | target | test | setting | measurement | value |
| --- | --- | --- | --- | --- | --- |
| Cn1cc(-c2cccc(N3CCc4c(sc5c4CC(C)(C)C5)C3=O)c2CO)cc(Nc2ccncn2)c1=O | PRKAA2 | enzyme activity, inhibitor | 1 µM | inhibition | 5% |
| Nc1ccc(-c2nsc(=O)o2)cc1 | PSMB6 | enzyme activity, inhibitor |  | kinact/KI | 1.09 M⁻¹ s⁻¹ |
| CN(C)C(=O)COC(=O)Cc1ccc(OC(=O)c2ccc(NC(=N)N)cc2)cc1 | FAP | enzyme activity, inhibitor | 10 µM | inhibition | 30% |
| Oc1c(Br)cc(Br)cc1Oc1ccc(Br)cc1Br | SULT1E1 | enzyme activity, substrate |  | Km | 8.87 µM |
| COc1ncccc1-c1cnn2ccc(N3CCN(C(=O)OC(C)C)CC3)nc12 | Ankyrin repeat and protein kinase domain-containing protein 1 (ANKK1, Homo sapiens, UniProt Q8NFD2) | binding, competition with immobilised ligand | 1 µM | remaining binding | 13% |
| Cn1cc(-c2cc(F)cc(N3CCn4c(cc5c4CCCC5)C3=O)c2CO)cc(Nc2ccc(N3CCN(C4COC4)CC3)cn2)c1=O | PRKAA2 | enzyme activity, inhibitor | 0.1 µM | inhibition | 14% |
| Nc1ncc(-c2nc(N3CCOCC3)nc(N3CCOCC3)n2)c(C(F)F)n1 | Serine/threonine-protein kinase Sgk2 (SGK2, Homo sapiens, UniProt Q9HBY8) | binding, competition with immobilised ligand | 10 µM | remaining binding | 84% |
| Cc1nn(C)cc1-c1nc2c(N3CCN(Cc4ccc(Cl)cc4)CC3)c(Cl)cnc2[nH]1 | Bone morphogenetic protein receptor type-2 (BMPR2, Homo sapiens, UniProt Q13873) | binding, competition with immobilised ligand | 1 µM | remaining binding | 100% |
| N=C(N)c1ccc2cc(OC(=O)c3ccc(N=C(N)N)cc3)ccc2c1 | Stromelysin-2 | enzyme activity, inhibitor | 10 µM | inhibition | 0% |
| C#Cc1n[nH]c2c(-c3cn([C@@H](C)c4ccccc4)c(=O)[nH]c3=O)cc(F)cc12 | Cyclin-dependent kinase 1, with cyclin B (CDK1, Homo sapiens, UniProt P06493) | enzyme activity, inhibitor | 0.1 µM | inhibition | 5.9% |
| COc1cc(Br)cc(Br)c1Oc1cc(Br)cc(Br)c1O | SULT1E1 | enzyme activity, substrate |  | Km | 1.09 µM |
| CCOC(=O)c1ccc(OC(=O)CCCCCNC(=N)N)cc1 | FAP | enzyme activity, inhibitor | 10 µM | inhibition | 29% |
| Cc1cc(-c2nsc(=O)o2)c(S(C)(=O)=O)s1 | PSMB6 | enzyme activity, inhibitor |  | kinact/KI | 1.4 M⁻¹ s⁻¹ |
| N#C[C@@H]1CC(F)(F)CN1C(=O)CNC(=O)c1ccnc2ccccc12 | FAP | enzyme activity, inhibitor | 10 nM | inhibition | 35% |
| C#Cc1n[nH]c2c(-c3cn([C@@H](C)c4ccccn4)c(=O)[nH]c3=O)cc(F)cc12 | Cyclin-dependent kinase 9, with cyclin T1 (CDK9, Homo sapiens, UniProt P50750) | enzyme activity, inhibitor | 0.1 µM | inhibition | 8.9% |
| COc1ccc(S(=O)(=O)N(CC(=O)NO)CC(C)C)cc1 | Stromelysin-2 | enzyme activity, inhibitor | 10 µM | inhibition | 91% |
| CCN(CC)CCCC[C@H](NC(=O)[C@H](CC(C)C)NC(=O)[C@H](C)NC(=O)[C@H](Cc1ccccc1)NC(=O)c1ccc(C(C)(C)C)cc1)C(=O)N[C@@H](CO)C(=O)OC | SP140 (Homo sapiens, UniProt Q13342) | thermal stability, DSF | 25 µM | ΔTm | 0.07 °C |
